The values that follow come from ChEMBL document CHEMBL4043235, “Design, semisynthesis and potent cytotoxic activity of novel 10-fluorocamptothecin derivatives” (Bioorg Med Chem Lett, 2017).

Holding throughout (type): functional, cell-based
One assay concerns MDA-MB-231. Nature of the assay: Cytotoxicity against human MDA-MB-231 cells after 72 hrs by SRB assay. The following applies: MDA-MB-231, 72 h. The gist of the method:
(§1)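 Cells seeded at 3–5 × 10^3 per well in RPMI-1640 with 10% FBS holding various sample concentrations. Exposure 72 h. Attached cells fixed with cold 50% trichloroacetic acid for 30 min, then stained with 0.04% SRB for 30 min. Bound dye solubilized in 10 mM Tris-base, absorbance read at 515 nm. Three or more experiments; IC50 given as mean with standard deviation.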
(The SRB assay estimates cell density from bound dye.)

The next assay relates to KB. The assay is described as follows: Cytotoxicity against human KB cells after 72 hrs by SRB assay. Summed up: as §1
Assay [1] in a line: Cytotoxicity against human KBVIN cells after 72 hrs by SRB assay. Summed up:
as §1

A further assay deals with A549. Nature of the assay: Cytotoxicity against human A549 cells after 72 hrs by SRB assay. The conditions noted are these: A549, 72 h. The gist of the method:
as §1

Another assay relates to MCF7. The assay is described as follows: Cytotoxicity against human MCF7 cells after 72 hrs by SRB assay. The following applies: MCF7, 72 h. The gist of the method: as §1

Structures are written as SMILES.

For `CCc1c2c(nc3ccc(OC(=O)N4CCC(N5CCCCC5)CC4)cc13)-c1cc3c(c(=O)n1C2)COC(=O)[C@]3(O)CC` [IRINOTECAN], the results for the IC50 (in the assay with MDA-MB-231; with KB; in assay [1]) were 15.6 µM, 7.99 µM and over 20 µM, respectively.
In the case of `CC[C@@]1(OC(=O)CN/C(Cc2ccc(OC)cc2)=N/S(=O)(=O)c2ccc(C)cc2)C(=O)OCc2c1cc1n(c2=O)Cc2cc3cc(F)ccc3nc2-1`, the IC50 (usually the concentration that gives 50% inhibition) in the assay on A549 was determined as 0.0622 µM; in the assay with MDA-MB-231, 0.601 µM; in the assay on KB, 0.28 µM; in assay [1], 0.497 µM; in the assay with MCF7, 0.649 µM.
The corresponding values for `CCc1c2c(nc3ccc(F)cc13)-c1cc3c(c(=O)n1C2)COC(=O)[C@@]3(CC)OC(=O)CN/C(Cc1ccc(OC)cc1)=N/S(=O)(=O)c1ccc(C)cc1` are 0.00872 µM, 0.238 µM, 0.047 µM, 0.0992 µM and 0.0808 µM.
Turning to `CC[C@@]1(O)C(=O)OCc2c1cc1n(c2=O)Cc2cc3c(CN(C)C)c(O)ccc3nc2-1` [TOPOTECAN], the half-maximal inhibitory concentration (IC50) was 0.112 µM with A549, 0.773 µM with MDA-MB-231, 0.102 µM with KB and 0.666 µM in the assay with MCF7.
With `CCc1c2c(nc3ccc(F)cc13)-c1cc3c(c(=O)n1C2)COC(=O)[C@]3(O)CC`, the IC50 in the assay with A549 is 0.00991 µM; with MDA-MB-231 it was 0.319 µM; in the assay on KB, 0.0696 µM; in assay [1] it was 0.067 µM; with MCF7, 0.0769 µM.
As for `CC[C@@]1(O)C(=O)OCc2c1cc1n(c2=O)Cc2cc3cc(F)ccc3nc2-1`, the IC50 worked out at 0.0586 µM with A549; 0.579 µM in the assay on MDA-MB-231; 0.185 µM in the assay on KB; 2.95 µM in assay [1]; 0.431 µM in the assay on MCF7.
